Assay results taken from ChEMBL document CHEMBL1138784, “Rational design, synthesis, and biological evaluation of bis(pyrimido[5,6,1-de]acridines) and bis(pyrazolo[3,4,5-kl]acridine-5-carboxamides) as new anticancer agents” (J Med Chem, 2004).
Each block holds one molecule with its values, some of them ahead of it.

Legend:
LoVo [1] = test: Ratio of IC50 against sensitive LoVo cell line and that of doxorubicin resistance LoVo cell line was determined after 1 hr exposure; format: functional, Homo sapiens
[2] = Cytotoxicity is determined as the concentration required to inhibit the growth of human colon adenocarcinoma (HT-29) cell line
PC-3 = test: Cytotoxicity against human PC3 cancer cell line was determined after 1 hr; format: functional, cell-based; conditions: PC-3, 1 h
Summary of the method: (§1)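 MTT colorimetric assay. Cells seeded by growth characteristics and preincubated 24 h, then exposed to drug for 1 h or 144 h at 37 °C, 5% CO2. H460M, MKN45 and PC-3 were grown in RPMI 1640 with 10% FCS. HCT116 was grown in D-MEM with 10% FBS and 2 mM glutamine.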

LoVo [3] = test: Cytotoxicity against doxorubicin resistant LoVo cell line was determined against 144 hrs; format: functional, cell-based; conditions: Homo sapiens
Summary of the method: (§2)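 MTT assay on doxorubicin-sensitive LoVo and resistant LoVo/Dx cells, 24 h preincubation, then 1 h or 144 h drug exposure at 37 °C, 5% CO2. IC50 in nM. Resistance index is IC50 on LoVo/Dx divided by IC50 on LoVo.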

LoVo [4] = test: Cytotoxicity against human LoVo cancer cell line was determined after 1 hr; format: functional, cell-based; summary of the method: as §2
Nucleic Acid = test: Binding site preference is determined as the ratio of Poly (dA-dT)2 to Poly (dG-dC)2; format: nucleic-acid assay
Summary of the method: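 Ethidium displacement fluorometry at pH 7.0 (10 mM Na2HPO4, 10 mM NaH2PO4, 1 mM EDTA) with 1.26 μM ethidium bromide and 1 μM [poly(dA-dT)]2 or [poly(dG-dC)]2, 20 °C. Ex 546 nm, em 595 nm, drug added serially from a DMSO stock. Preference taken from the [AT]/[GC] ratio of C50 values, counted significant only below 0.7 or above 1.3.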

SNB-19 [5] = test: Percent growth of CNS SNB-19 cell line was determined at 10e-5 M concentration after 48 hr of exposing; format: functional, Homo sapiens
Summary of the method: (§3)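 NCI sulforhodamine B screen. Cells seeded by growth rate, 24 h drug-free, then 48 h exposure to 10^-8, 10^-6 or 10^-5 M. Protein-stain optical density expressed as percent growth relative to untreated control (100%); negative values indicate cell kill.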

DU-145 [6] = test: Percent growth of prostate DU-145 cell line was determined at 10e-6 M concentration after 48 hr of exposing; format: functional, Homo sapiens
DU-145 [7] = test: Percent growth of prostate DU-145 cell line was determined at 10e-8 M concentration after 48 h of exposing; format: functional, Homo sapiens
[8] = Percent growth of melanoma LOX IMV1 cell line was determined at 10e-5 M concentration after 48 hr of exposing; format: functional, Homo sapiens; summary of the method: as §3
[9] = Percent growth of melanoma LOX IMV1 cell line was determined at 10e-6 M concentration after 48 hr of exposing; format: functional, Homo sapiens; summary of the method: as §3
[10] = Percent growth of melanoma LOX IMV1 cell line was determined at 10e-8 M concentration after 48 hr of exposing; format: functional, Homo sapiens; summary of the method: as §3
LoVo [11] = test: Cytotoxicity against doxorubicin resistant LoVo cell line was determined against 1 hour; format: functional, cell-based; conditions: Homo sapiens; summary of the method: as §2
MKN-45 = test: Cytotoxicity against human MKN45 cancer cell line was determined after 1 hr; format: functional, cell-based; conditions: MKN-45, 1 h; summary of the method: as §1
HCT-116 = test: Cytotoxicity against human HCT116 cancer cell line was determined after 1 hr; format: functional, cell-based; conditions: HCT-116, 1 h; summary of the method: as §1
SNB-19 [12] = test: Percent growth of CNS SNB-19 cell line was determined at 10e-6 M concentration after 48 hr of exposing; format: functional, Homo sapiens; summary of the method: as §3
SNB-19 [13] = test: Percent growth of CNS SNB-19 cell line was determined at 10e-8 M concentration after 48 hr of exposing; format: functional, Homo sapiens; summary of the method: as §3
786-0 [14] = test: Percent growth of renal 786-O cell line was determined at 10e-5 M concentration after 48 hr of exposing; format: functional, Homo sapiens; summary of the method: as §3
786-0 [15] = test: Percent growth of renal 786-O cell line was determined at 10e-6 M concentration after 48 h of exposing; format: functional, Homo sapiens; summary of the method: as §3
786-0 [16] = test: Percent growth of renal 786-O cell line was determined at 10e-8 M concentration after 48 h of exposing; format: functional, Homo sapiens; summary of the method: as §3
MCF7 [17] = test: Percent growth of breast MCF-7 cell line was determined at 10e-6 M concentration after 48 h of exposing; format: functional, Homo sapiens
MCF7 [18] = test: Percent growth of breast MCF-7 cell line was determined at 10e-8 M concentration after 48 hr of exposing; format: functional, Homo sapiens
SW-620 [19] = test: Percent growth of colon SW-620 cell line was determined at 10e-5 M concentration after 48 hr of exposing; format: functional, Homo sapiens; summary of the method: as §3
SW-620 [20] = test: Percent growth of colon SW-620 cell line was determined at 10e-6 M concentration after 48 hr of exposing; format: functional, Homo sapiens; summary of the method: as §3
SW-620 [21] = test: Percent growth of colon SW-620 cell line was determined at 10e-8 M concentration after 48 hr of exposing; format: functional, Homo sapiens; summary of the method: as §3
NCI-H460 [22] = test: Percent growth of lung NCI-H460 cell line was determined at 10e-5 M concentration after 48 hr of exposing; format: functional, Homo sapiens; summary of the method: as §3
NCI-H460 [23] = test: Percent growth of lung NCI-H460 cell line was determined at 10e-6 M concentration after 48 hr of exposing; format: functional, Homo sapiens; summary of the method: as §3
NCI-H460 [24] = test: Percent growth of lung NCI-H460 cell line was determined at 10e-8 M concentration after 48 hr of exposing; format: functional, Homo sapiens; summary of the method: as §3
MOLT-4 [25] = test: Percent growth of leukemia MOLT-4 cell line was determined at 10e-5 M concentration after 48 hr of exposing; format: functional, Homo sapiens; summary of the method: as §3
MOLT-4 [26] = test: Percent growth of leukemia MOLT-4 cell line was determined at 10e-6 M concentration after 48 h of exposing; format: functional, Homo sapiens; summary of the method: as §3
MOLT-4 [27] = test: Percent growth of leukemia MOLT-4 cell line was determined at 10e-8 M concentration after 48 hr of exposing; format: functional, Homo sapiens; summary of the method: as §3
OVCAR-4 [28] = test: Percent growth of ovarian OVCAR-4 cell line was determined at 10e-5 M concentration after 48 hr of exposing; format: functional, Homo sapiens; summary of the method: as §3
OVCAR-4 [29] = test: Percent growth of ovarian OVCAR-4 cell line was determined at 10e-6 M concentration after 48 hr of exposing; format: functional, Homo sapiens; summary of the method: as §3
OVCAR-4 [30] = test: Percent growth of ovarian OVCAR-4 cell line was determined at 10e-8 M concentration after 48 hr of exposing; format: functional, Homo sapiens; summary of the method: as §3
DU-145 [31] = test: Percent growth of prostate DU-145 cell line was determined at 10e-5 M concentration after 48 hr of exposing; format: functional, Homo sapiens
[32] = Cytotoxicity against human PC3 cancer cell line was determined after 144 hr; format: cell-based; conditions: Cancer cell lines; summary of the method: as §1
[33] = Cytotoxicity against human LoVo cancer cell line was determined after 144 hr; format: cell-based; summary of the method: as §2
[34] = Cytotoxicity against human HCT116 cancer cell line was determined after 144 hr; format: cell-based; conditions: HCT-116, 144 h; summary of the method: as §1
MCF7 [35] = test: Percent growth of breast MCF-7 cell line was determined at 10e-5 M concentration after 48 hr of exposing; format: functional, Homo sapiens

Binding site preference (Nucleic Acid): 25
Structure (SMILES): CN(C)CCn1c(=O)c2ccc(NCCCN(C)CCCNc3ccc4c(=O)n(CCN(C)C)c(=O)n5c6ccccc6c(=O)c3c45)c3c(=O)c4ccccc4n(c1=O)c23
Resistance index (LoVo [1]): 2.1
IC50 [2]: < 0.1 nM
IC50 (PC-3): 4.1 nM
IC50 (LoVo [3]): 3.1 nM
IC50 (LoVo [4]): 5.2 nM
Growth (SNB-19 [5]): -53%
Growth (DU-145 [6]): -13%
Growth (DU-145 [7]): 37%
Growth [8]: -82%
Growth [9]: -43%
Growth [10]: 25%
IC50 (LoVo [11]): 11 nM
IC50 (MKN-45): 0.01 nM
IC50 (HCT-116): 0.72 nM
Growth (SNB-19 [12]): 7%
Growth (SNB-19 [13]): 32%
Growth (786-0 [14]): -100%
Growth (786-0 [15]): 4%
Growth (786-0 [16]): 34%
Growth (MCF7 [17]): 0%
Growth (MCF7 [18]): 31%
Growth (SW-620 [19]): -89%
Growth (SW-620 [20]): -25%
Growth (SW-620 [21]): 26%
Growth (NCI-H460 [22]): -95%
Growth (NCI-H460 [23]): -22%
Growth (NCI-H460 [24]): 13%
Growth (MOLT-4 [25]): -71%
Growth (MOLT-4 [26]): -26%
Growth (MOLT-4 [27]): 9%
Growth (OVCAR-4 [28]): -77%
Growth (OVCAR-4 [29]): -53%
Growth (OVCAR-4 [30]): 15%
Growth (DU-145 [31]): -98%
IC50 [32]: 1.6 nM
IC50 [33]: 0.31 nM
IC50 [34]: 0.1 nM
Growth (MCF7 [35]): -96%

Structure (SMILES): COc1cccc2c1C(=O)c1c(O)c3c(c(O)c1C2=O)C[C@@](O)(C(=O)CO)C[C@@H]3O[C@H]1C[C@H](N)[C@H](O)[C@H](C)O1 [DOXORUBICIN]
Resistance index (LoVo [1]): 11
IC50 (LoVo [3]): 2300 nM
IC50 (LoVo [4]): 810 nM
IC50 (LoVo [11]): 9100 nM
